The subject of data set [1] is Acinetobacter baumannii. Kind of data set: Antibacterial activity against Acinetobacter baumannii ATCC 19606 after 18 to 20 hrs by microbroth dilution method. In kind it is functional. The procedure, abridged:
(§1)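 CLSI microbroth dilution, adapted. Mid-log bacteria, 2 × 10^6 CFU/mL in Mueller-Hinton broth, mixed 1:1 with MH broth holding peptide in serial 2-fold dilutions in 20% ethanol (0.75-48 μM). Incubated 18-20 h at 37 °C; growth read as A600. MIC is the lowest concentration giving 100% growth inhibition.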

Data set [2] has as its system Staphylococcus epidermidis. Kind of data set: Antibacterial activity against Staphylococcus epidermidis ATCC 12228 after 18 to 20 hrs by microbroth dilution method. Format: functional. The procedure, abridged:
as §1

Data set [3] in a line: Toxicity in human erythrocytes assessed as hemolysis at 6 uM after 40 mins. In kind it is cell-based, Erythrocyte. Conditions: read-out: Activity. The procedure, abridged:
(§2)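 Human red blood cells suspended in 0.9% (w/v) NaCl and incubated 40 min at 37 °C with gentle mixing with serial 2-fold peptide dilutions (peptide predissolved in 20% ethanol). Spun 5 min at 900g; supernatant read at 415 nm. Cells lysed in distilled water set the 100% lysis reference.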

The nature of data set [4]: Toxicity in human erythrocytes assessed as hemolysis at 3 uM after 40 mins. In kind it is cell-based, Erythrocyte. The conditions noted are these: read-out: Activity. The procedure, abridged:
as §2

Data set [5] concerns Candida albicans. Kind of data set: Antifungal activity against Candida albicans ATCC 10231 after 18 to 20 hrs by microbroth dilution method. Format: functional. In a few lines: (§3)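 Yeasts tested by adapted CLSI microbroth dilution in Winge medium. Peptide given in serial 2-fold dilutions (0.75-48 μM, made in 20% ethanol). Incubation 18-20 h at 30 °C, read at A600. MIC taken as the concentration giving complete (100%) growth inhibition.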

Data set [6] concerns Pseudomonas syringae. Kind of data set: Antibacterial activity against Pseudomonas syringae pv tobaci after 18 to 20 hrs by microbroth dilution method. Format: functional. The procedure, abridged:
as §1

Data set [7] relates to Acinetobacter junii. Kind of data set: Antibacterial activity against […] Acinetobacter junii RT-4 after 18 to 20 hrs by microbroth dilution method. Format: functional. In a few lines:
as §1

Data set [8] can be described thus: Toxicity in human erythrocytes assessed as hemolysis at 1.5 uM after 40 mins. Conditions: read-out: Activity. In kind it is cell-based, Erythrocyte. In a few lines: as §2
Data set [9] concerns Pseudomonas aeruginosa. Kind of data set: Antibacterial activity against Pseudomonas aeruginosa ATCC 27853 after 18 to 20 hrs by microbroth dilution method. Format: functional. In a few lines:
as §1

Data set [10] has as its system Pseudomonas aeruginosa. Kind of data set: Antibacterial activity against Pseudomonas aeruginosa ATCC 15692 after 18 to 20 hrs by microbroth dilution method. Format: functional. The procedure, abridged:
as §1

Data set [11] deals with Staphylococcus aureus. Kind of data set: Antibacterial activity against Staphylococcus aureus Cowan I after 18 to 20 hrs by microbroth dilution method. In kind it is functional. In a few lines:
as §1

The subject of data set [12] is Escherichia coli. Kind of data set: Antibacterial activity against Escherichia coli D21 after 18 to 20 hrs by microbroth dilution method. Format: functional. The procedure, abridged: as §1
Data set [13] deals with Staphylococcus capitis. Kind of data set: Antibacterial activity against Staphylococcus capitis after 18 to 20 hrs by microbroth dilution method. In kind it is functional. The procedure, abridged:
as §1

Data set [14] deals with Enterococcus faecalis. Kind of data set: Antibacterial activity against Enterococcus faecalis ATCC 29212 after 18 to 20 hrs by microbroth dilution method. Format: functional. In a few lines: as §1
Data set [15] in a line: Toxicity in human erythrocytes assessed as hemolysis at 24 uM after 40 mins. In kind it is cell-based, Erythrocyte. The conditions noted are these: read-out: Activity. The procedure, abridged: as §2
Data set [16] deals with Escherichia coli. Kind of data set: Antibacterial activity against Escherichia coli ATCC 25922 after 18 to 20 hrs by microbroth dilution method. Format: functional. The procedure, abridged:
as §1

Data set [17] relates to Yersinia pseudotuberculosis. Kind of data set: Antibacterial activity against Yersinia pseudotuberculosis YPIII after 18 to 20 hrs by microbroth dilution method. In kind it is functional. In a few lines:
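Broth microdilution adapted from CLSI. Mid-log bacteria at 2 × 10^6 CFU/mL in Mueller-Hinton broth were mixed 1:1 with MH broth containing peptide in serial 2-fold dilutions (peptide in 20% ethanol), 0.75-48 μM. Plates were incubated 18-20 h at 37 °C and growth was read as A600. MIC is the concentration giving 100% growth inhibition.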

The subject of data set [18] is Streptococcus pyogenes. Kind of data set: Antibacterial activity against Streptococcus pyogenes ATCC 21547 after 18 to 20 hrs by microbroth dilution method. In kind it is functional. The procedure, abridged: as §1
Data set [19] concerns Staphylococcus aureus. Kind of data set: Antibacterial activity against Staphylococcus aureus ATCC 25923 after 18 to 20 hrs by microbroth dilution method. Format: functional. In a few lines:
as §1

Data set [20] concerns Priestia megaterium. Kind of data set: Antibacterial activity against Bacillus megaterium Bm11 after 18 to 20 hrs by microbroth dilution method. Format: functional. In a few lines:
as §1

The nature of data set [21]: Toxicity in human erythrocytes assessed as hemolysis at 12 uM after 40 mins. Format: cell-based, Erythrocyte. The conditions noted are these: read-out: Activity. In a few lines: as §2
In data set [22] the test system is Saccharomyces cerevisiae. Kind of data set: Antifungal activity against Saccharomyces cerevisiae after 18 to 20 hrs by microbroth dilution method. In kind it is functional. The procedure, abridged: as §3
The test system of data set [23] is Schizosaccharomyces pombe. Kind of data set: Antifungal activity against Schizosaccharomyces pombe after 18 to 20 hrs by microbroth dilution method. Format: functional. In a few lines: as §3

≈ marks a conversion by molar mass, not a printed value. Where a SMILES comes first, the peptide text is derived from it.

On to `CC(C)C[C@H](NC(=O)[C@H](CC(C)C)NC(=O)[C@H](CCCNC(=N)N)NC(=O)CNC(=O)[C@H](CC(C)C)NC(=O)[C@H](CC(C)C)NC(=O)[C@H](CCCCN)NC(=O)[C@H](CO)NC(=O)[C@H](CC(C)C)NC(=O)[C@H](Cc1c[nH]c2ccccc12)NC(=O)[C@H](CCC(N)=O)NC(=O)[C@H](CC(C)C)NC(=O)[C@@H](N)CC(C)C)C(N)=O` (H-LLQWLSKLLGRLL-NH2), for which the minimum inhibitory concentration (MIC) in [1] was found to be 12 µM (≈ 18.6 µg/mL); in data set [2], 1.5 µM (≈ 2.33 µg/mL); in data set [5] it was 6 µM (≈ 9.31 µg/mL); in data set [6], 6 µM (≈ 9.31 µg/mL); in [7] it was 24 µM (≈ 37.2 µg/mL); in [9], 24 µM (≈ 37.2 µg/mL). The MIC in data set [10] came out at 12 µM (≈ 18.6 µg/mL); in data set [11], 1.5 µM (≈ 2.33 µg/mL); in [12], 12 µM (≈ 18.6 µg/mL); in data set [13], 1.5 µM (≈ 2.33 µg/mL); in data set [14] it was 3 µM (≈ 4.66 µg/mL); in [16] it was 6 µM (≈ 9.31 µg/mL). In addition, the MIC amounted to 3 µM (≈ 4.66 µg/mL) in [17]; 6 µM (≈ 9.31 µg/mL) in [18]; 3 µM (≈ 4.66 µg/mL) in data set [19]; 1.5 µM (≈ 2.33 µg/mL) in [20]; 3 µM (≈ 4.66 µg/mL) in data set [22]; 3 µM (≈ 4.66 µg/mL) in data set [23]. The hemolysis at 40 min, 6 µM in data set [3] was 25%. Also, in [4], the hemolysis at 40 min, 3 µM is 9%. In data set [8], the hemolysis at 40 min, 1.5 µM was found to be 4%. Besides, the hemolysis at 40 min, 24 µM in [15] came to 100%. Moreover, the hemolysis at 40 min, 12 µM in data set [21] was determined as 73%.
For the compound `CC(C)C[C@H](NC(=O)[C@H](Cc1c[nH]c2ccccc12)NC(=O)[C@H](CCCNC(=N)N)NC(=O)CNC(=O)[C@H](CC(C)C)NC(=O)[C@H](CC(C)C)NC(=O)[C@H](CCCCN)NC(=O)[C@H](CO)NC(=O)[C@H](CC(C)C)NC(=O)[C@H](Cc1c[nH]c2ccccc12)NC(=O)[C@H](CCC(N)=O)NC(=O)[C@H](CC(C)C)NC(=O)[C@@H](N)CC(C)C)C(N)=O` (H-LLQWLSKLLGRWL-NH2), the MIC was 6 µM (≈ 9.75 µg/mL) in data set [1]; 3 µM (≈ 4.88 µg/mL) in data set [2]; 12 µM (≈ 19.5 µg/mL) in data set [5]; 12 µM (≈ 19.5 µg/mL) in data set [6]; 6 µM (≈ 9.75 µg/mL) in data set [7]; more than 48 µM in data set [9]. Moreover, the MIC is more than 48 µM in data set [10]; 6 µM (≈ 9.75 µg/mL) in data set [11]; more than 48 µM in data set [12]; 6 µM (≈ 9.75 µg/mL) in [13]; 12 µM (≈ 19.5 µg/mL) in [14]; more than 48 µM in data set [16]. Also, the MIC in [17] came to 6 µM (≈ 9.75 µg/mL); in data set [18], 6 µM (≈ 9.75 µg/mL); in data set [19] it was 6 µM (≈ 9.75 µg/mL); in data set [20], 3 µM (≈ 4.88 µg/mL); in data set [22] it was 12 µM (≈ 19.5 µg/mL); in data set [23], 6 µM (≈ 9.75 µg/mL). Besides, the hemolysis at 40 min, 6 µM in [3] was found to be 78%. Moreover, in [4], the hemolysis at 40 min, 3 µM was determined as 13%. The hemolysis at 40 min, 1.5 µM in data set [8] amounted to 8%. Further, the hemolysis at 40 min, 24 µM in data set [15] came out at 100%. Moreover, the hemolysis at 40 min, 12 µM in data set [21] came to 100%.
Turning to `CC[C@H](C)[C@H](NC(=O)[C@H](CCCNC(=N)N)NC(=O)CNC(=O)[C@H](CC(C)C)NC(=O)[C@H](Cc1ccccc1)NC(=O)[C@H](CCCCN)NC(=O)[C@H](CO)NC(=O)[C@H](Cc1ccccc1)NC(=O)[C@H](Cc1c[nH]c2ccccc12)NC(=O)[C@H](CCC(N)=O)NC(=O)[C@@H](NC(=O)[C@@H](N)Cc1ccccc1)C(C)C)C(=O)N[C@@H](CC(C)C)C(N)=O` [TEMPORIN L], the MIC was 6 µM (≈ 9.84 µg/mL) in [1]; 3 µM (≈ 4.92 µg/mL) in data set [2]; 12 µM (≈ 19.7 µg/mL) in data set [5]; 6 µM (≈ 9.84 µg/mL) in [6]; 3 µM (≈ 4.92 µg/mL) in data set [7]; more than 48 µM in [9]. In addition, the MIC in [10] was 24 µM (≈ 39.4 µg/mL); in [11], 3 µM (≈ 4.92 µg/mL); in data set [12], 12 µM (≈ 19.7 µg/mL); in [13] it was 1.5 µM (≈ 2.46 µg/mL); in [14], 6 µM (≈ 9.84 µg/mL); in data set [16], 12 µM (≈ 19.7 µg/mL). Also, the MIC in [17] is 3 µM (≈ 4.92 µg/mL); in data set [18] it was 6 µM (≈ 9.84 µg/mL); in data set [19], 3 µM (≈ 4.92 µg/mL); in data set [20], 1.5 µM (≈ 2.46 µg/mL); in data set [22], 6 µM (≈ 9.84 µg/mL); in data set [23], 6 µM (≈ 9.84 µg/mL). For the same compound, in data set [3], the hemolysis at 40 min, 6 µM was 48%. Moreover, in data set [4], the hemolysis at 40 min, 3 µM amounted to 13%. Further, in [8], the hemolysis at 40 min, 1.5 µM came to 3%. Further, the hemolysis at 40 min, 24 µM in [15] was 94%. Further, the hemolysis at 40 min, 12 µM in data set [21] was 92%.

The record behind these values is ChEMBL document CHEMBL1687913, “Structure-activity relationship, conformational and biological studies of temporin L analogues” (J Med Chem, 2011).
